MC4R antagonist: human MC4R antagonism in cAMP assay. P32245. MC4R-expressing cells, MTII-stimulated cAMP, LANCE TR-FRET. inhibition, % at 6.5 µM. 0.48% of 360,000 active. AID 540295;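 active = inhibition above its plate's cutoff, the mean of tested wells on that plate plus 3 SD, cut at about 29% in these data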;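 note: 0% = Melanotan II alone and 100% = Melanotan II plus saturating MCL0020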
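Material: human MC4R-expressing U2OS cells. Probe or stimulus: Melanotan II challenge. Dosing: 6.5 µM single dose. Times: 30-min compound, 1-h challenge, 1-h detection, room temperature. Technique: TR-FRET with Eu-cAMP and labeled anti-cAMP, 671 nm. Replication: singlicate.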
Exocytosis inh: blocks lytic granule exocytosis | TALL-104 LAMP-1 surface exposure, flow cytometry; cells stimulated with thapsigargin and PMA | inhibition, % at 10 µM | 0.66% of 360,000 active | AID 651702;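 active = inhibition above about 55%, limit read from the data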
hiPSC survival: hiPSC single-cell survival enhancement | ATPlite luminescence; 100% = ROCK inhibitor wells, 0% = DMSO | survival enhancement, % at 20 µM | 0.044% of 360,000 active | AID 602274; in the data active = survival enhancement above about 18%;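 note: cells exposed to compounds for 16 hours before the ATP read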
ABCB6 inh 2: blocks the human ABCB6 transporter. AID 602162. K562-ABCB6 porphyrin accumulation, flow cytometry, 1 h; stronger effect = lower value. fluorescence ratio to DMSO, % at 10 µM. Q9NP58. 0.19% of 360,000 active;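 active = fluorescence ratio to DMSO below 75%, the collection mean minus 3 SD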;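 note: signal is porphyrin accumulated inside mitochondria; 100% equals median channel fluorescence of DMSO control wells; lower ratio means ABCB6 inhibition with less porphyrin fluorescence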
MC4R ag barr: agonists of human melanocortin 4 receptor (MC4R) beta-arrestin; U2OS MC4R beta-arrestin complementation, luminescence; percent of melanotan II response, DMSO zero; activation, % at 8.9 µM; 0.98% of 360,000 active;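 active = activation above a per-plate cutoff, the mean activation of sample wells on that plate plus 3 SD, cut at about 8% in these data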
Tb MetRS inh: Trypanosoma brucei MetRS inhibition; purified T. brucei MetRS, ATP depletion, Kinase-Glo luminescence; inhibition, % at 11.9 µM; 0.4% of 360,000 active;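 active = inhibition above a per-plate cutoff of the control wells' mean inhibition plus 3 SD, cut at about 5.5% in these data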;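 note: 0% = DMSO wells median and 100% = median of wells with control inhibitor compound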
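technique = Kinase-Glo luminescence, ATP depletion format | system = purified MetRS (methionyl-tRNA synthetase) enzyme from Trypanosoma brucei | timing = 15 min preincubation, 2 h reaction, all 25 °C | evaluation = percent inhibition versus plate control medians | dosing = single dose, 11.9 µM final nominal, 0.9% final DMSO | also added = substrates ATP, L-methionine and bulk Escherichia coli tRNA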
An asterisk follows results filed as active; i = inactive; ? = inconclusive; . = no result shown. Rows were chosen to be rich in hits. Some 2.6% of all compounds tested hit in one or more screens of this group.

SMILES | MC4R antagonist | Exocytosis inh | hiPSC survival | ABCB6 inh 2 | MC4R ag barr | Tb MetRS inh
CC(=O)c1ccc(NC(=O)[C@@H]2CCCN2C(=O)OC(C)(C)C)cc1 | 8 | -2 | -1 | 97 | 1 | -1
Cc1noc(C)c1COC(=O)c1cc(F)c(F)cc1Cl | 4 | 2 | -1 | 92 | 1 | 0
CC1(C(=O)NS(=O)(=O)c2cccc(Cl)c2)CCN1C(=O)Cc1ccsc1 (stereo unspecified) | 1 | -9 | 3 | 89 | -1 | 0
O=C(CCNc1ccc(Br)cc1)c1cccc([N+](=O)[O-])c1 | 8 | 86* | 4 | 94 | 0 | 0
COc1ccc(N=C2S/C(=C\c3ccc(N4CCOCC4)o3)C(=O)N2CCc2c[nH]c3ccccc23)cc1 | 14 | 82* | 40* | i | 3 | -1
O=C1C2C3C=CC(CO)(O3)C2C(=O)N1c1ccccc1-c1ccccc1 (stereo unspecified) | -3 | 64* | -2 | 94 | -3 | 0
O=c1[nH]c(Nc2ccc(F)cc2)cc2ccccc12 | 4 | 2 | -2 | 106 | 0 | 17*
COc1ccc(N2CC(O)=C(c3nc(-c4ccc(Br)cc4)cs3)C2=N)cc1 | 7 | -7 | -1 | 98 | 4 | 0
COc1ccccc1CNC(=O)Cn1ccsc1=N | 12 | 36 | 0 | 97 | 0 | 0
CCc1nnc(NC(=O)CSc2nnc(Cc3ccc(OC)cc3)o2)s1 | 1 | 0 | 1 | 105 | -1 | -1
CC(C)CCNC(=O)c1onc(CSc2ccc(F)cc2)c1C(=O)NCCC(C)C | 11 | -3 | 21* | 102 | 2 | 0
CCSc1nnc(-c2ccc(C)cc2)c2ccccc12 | 9 | 11 | 2 | 94 | 0 | -1
CC1(C)Cc2c(sc(NC(=O)C(=O)N3CCCCC3)c2C(N)=O)CO1 | 8 | -1 | 0 | 99 | 1 | 0
CN(C)CCN(C(=O)c1ccc2ccccc2c1)c1nc2cc3c(cc2s1)OCO3 | -5 | -2 | 19* | 95 | 0 | 0
COc1ccc(OC)c(NC(=O)c2c(NC(=O)CNCc3ccco3)sc3c2CCC3)c1 | 16 | 0 | 0 | 108 | 9.2* | -1
O=C(c1ccc(Cn2cc(Br)cn2)o1)N1N=C(C(F)F)CC1(O)C(F)F (stereo unspecified) | -3 | 2 | 1 | 99 | -3 | -1
Cc1cccc(Nc2nc(N)nc(CCl)n2)c1 | 13 | 70* | -1 | 101 | 5 | 0
O=C(COC(=O)/C=C/c1ccccc1)NC(=O)NC1CCCCC1 | 2 | 2 | 1 | 103 | 6 | 0
O=C(Nc1ccc(/C=C/c2nc3ccccc3o2)cc1)c1c(F)cccc1F | 10 | 2 | -2 | 106 | 8.9* | -1
O=C(CSc1cn[nH]n1)Nc1ccccc1C(F)(F)F | 1 | -9 | 1 | 93 | -1 | -1
C/C(CC(=O)Nc1ccc(Cl)c(C(F)(F)F)c1)=N\NC(=O)c1cccc(O)c1 | 2 | -3 | 2 | 95 | -1 | 0
O=C1C2C3C=CC(C3=C3CCCCC3)C2C(=O)N1c1ccccc1 (stereo unspecified) | -5 | 80* | 2 | 103 | -1 | -1
CC(C(=O)NCC1(c2ccccc2)CCOCC1)N1CCOCC1 (stereo unspecified) | 14 | -2 | 1 | 96 | -4 | -1
Brc1ccc(/C=N/Nc2ccc3ccccc3n2)cc1 | -13 | 1 | -1 | 110 | 11* | -2
CC1CCCCN1C(=O)COC(=O)c1cc([N+](=O)[O-])ccc1N1CCOCC1 (stereo unspecified) | -3 | 2 | 0 | 101 | -4 | 0
SMILES | MC4R antagonist | Exocytosis inh | hiPSC survival | ABCB6 inh 2 | MC4R ag barr | Tb MetRS inh
c1ccc(SCc2nc3ccccc3[nH]2)cc1 | 2 | -1 | -1 | 107 | 0 | 6.5*
COc1ccc(C(=O)Nc2ccccc2C(=O)Nc2cccnc2)cc1 | -3 | -8 | -1 | 98 | 0 | -2
Cc1ccc(NC(=S)N(CCCN2CCCC2)Cc2cccn2Cc2ccc(Cl)cc2)cc1Cl | 6 | 65* | 0 | 92 | -1 | 0
CO/N=C/c1ccc(N2CCN(C(=O)c3ccc(C)cc3)CC2)c([N+](=O)[O-])c1 | 1 | 2 | -2 | 98 | 0 | 16*
COc1ccc(-c2nc3ccccc3c(=O)n2NC(=O)c2cccnc2Cl)cc1OC | 9 | 1 | 1 | 103 | -2 | 0
COc1ccc(/C=C/C(=O)C2C(=O)C=C(C)OC2=O)cc1O (stereo unspecified) | 7 | 2 | -4 | 68* | 1 | -1
Cc1cc(C)cc(OCC(=O)Nc2ccc(N3CCN(S(C)(=O)=O)CC3)cc2)c1 | -1 | -2 | -3 | 98 | -3 | 0
NS(=O)(=O)c1ccc(NC(=O)COC(=O)CCCN2C(=O)c3cccc4cccc(c34)C2=O)cc1 | 18 | 3 | 0 | 98 | -3 | 0
NC(N)=N/N=C/c1ccc(OCc2ccccc2Cl)cc1 | 2 | -15 | -6 | ? | 22* | -1
Cc1ccc(C)c(C(C)NC(=S)NCc2ccc(F)cc2)c1 (stereo unspecified) | -4 | -4 | -1 | 104 | 8.2* | 0
CCc1nc2ccc(C(=O)NCCCn3ccnc3)cn2c1N(C)Cc1nccs1 | 0 | 6 | -2 | 100 | 0 | 0
CCc1ccccc1NC(=O)CC(NCc1ccccc1)C(=O)O (stereo unspecified) | 2 | -3 | 1 | 100 | -2 | 0
CCOC(=O)N1CCN(C(=O)c2ccccc2NC(=O)c2ccc(F)cc2)CC1 | 3 | -4 | -1 | 93 | 8.4* | -1
CC(C)C[C@@]12C(=O)N(c3cccc(Cl)c3)C(=O)N1[C@H](c1ccc(Br)cc1)[C@@H]1C(=O)N(C(C)(C)C)C(=O)[C@@H]12 | 5 | -5 | 1 | 94 | 2 | 0
Cc1ccc(Cl)c(OCC(=O)Nc2ccc3c(c2)OCCO3)c1 | 11 | -1 | 0 | 99 | 9.0* | 0
CCc1c(C(=O)Nc2ccc(OC)cc2)[nH]c(C)c1C(C)=O | -4 | -2 | 22* | 99 | -3 | -2
O=C(NCCc1ccccc1)c1nccc2ccccc12 | 4 | -8 | -1 | 97 | -1 | 0
